Measurements reported in ChEMBL document CHEMBL4321820, “Identification and Optimization of Mechanism-Based Fluoroallylamine Inhibitors of Lysyl Oxidase-like 2/3” (J Med Chem, 2019).
Active and inactive are the calls of the source. The rule behind the calls is not given here.

Assays:
Protein-lysine 6-oxidase = target: T1, Protein-lysine 6-oxidase (Bos taurus, UniProt P33072); assay: Inhibition of LOX in bovine aorta using putrescine as substrate preincubated with enzyme for 30 mins followed by substrate addition and measured every 2.5 mins for 30 mins by Amplex-Red oxidation assay; format: tissue-based; settings: read-out: pIC50 (converted)
T1 sequence (P33072 whole entry): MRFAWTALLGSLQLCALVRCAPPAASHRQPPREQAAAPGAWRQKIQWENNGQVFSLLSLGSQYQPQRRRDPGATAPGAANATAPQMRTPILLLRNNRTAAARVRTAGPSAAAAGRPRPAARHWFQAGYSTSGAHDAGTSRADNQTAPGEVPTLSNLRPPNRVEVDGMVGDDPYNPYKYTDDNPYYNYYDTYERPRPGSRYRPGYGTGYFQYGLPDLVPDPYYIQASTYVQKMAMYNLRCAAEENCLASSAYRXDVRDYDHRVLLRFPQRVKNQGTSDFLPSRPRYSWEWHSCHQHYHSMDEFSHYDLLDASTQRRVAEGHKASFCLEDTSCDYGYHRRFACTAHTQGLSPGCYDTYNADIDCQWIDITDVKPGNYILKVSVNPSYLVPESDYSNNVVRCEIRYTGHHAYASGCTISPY
Summary of the method: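 LOX extracted from calf aorta after PBS washing with 4 M urea/50 mM borate pH 8.2, concentrated on 10 kDa filters into 1.2 M urea/borate with protease inhibitors. Preincubated 30 min at 37 °C with compound, then Amplex Red/HRP with 10 mM putrescine; fluorescence read every 2.5 min for 30 min.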

Mus musculus [1] = assay: Increase in plasma AST level in CCl4-induced BALB/c mouse model of liver fibrosis at 2 mg/ml, po administered every 2 day for 6 weeks; format: ADME, organism-based; settings: in vivo
Summary of the method: (§1)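 Female BALB/c mice given CCl4 i.p. (1 mL/kg of 25% CCl4 in olive oil) twice weekly for 6 weeks, killed 48 h after the last dose. The 2 mg/mL treatment was given in drinking water ad libitum, changed every second day, for 6 weeks (n=15). ALT and AST were measured in plasma.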

Mus musculus [2] = assay: Antifibrotic activity in CCl4-induced BALB/c mouse model of liver fibrosis assessed as liver fibrosis area at 2 mg/ml, po administered every 2 day for 6 weeks by picro-sirius red staining based microscopy; format: functional, organism-based
Summary of the method: (§2)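 Female BALB/c mice given CCl4 i.p. (1 mL/kg of 25% CCl4 in olive oil) twice weekly for 6 weeks, killed 48 h after the last dose. The 2 mg/mL treatment was given in drinking water ad libitum, changed every second day, for 6 weeks (n=15). One liver lobe was formalin-fixed and stained for Picro Sirius Red or α-SMA. Slides were scanned at 20X. Fibrotic area is given as % of total liver area, mean ± SEM. One-way ANOVA with Dunnett's test vs CCl4 + vehicle.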

Mus musculus [3] = assay: Antifibrotic activity in CCl4-induced BALB/c mouse model of liver fibrosis assessed as reduction in liver fibrosis area at 2 mg/ml, po administered every 2 day for 6 weeks by alpha-SMA staining based microscopy; format: functional, organism-based; summary of the method: as §2
Mus musculus [4] = assay: Increase in plasma ALT level in CCl4-induced BALB/c mouse model of liver fibrosis at 2 mg/ml, po administered every 2 day for 6 weeks; format: ADME, organism-based; settings: in vivo; summary of the method: as §1
Homo sapiens = species on record: Homo sapiens; assay: Displacement of [3H]PK11195 from human recombinant peripheral benzodiazepine receptor at 10 uM incubated for 15 mins by scintillation counting method
Summary of the method: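 Single-concentration screen at 10 µM in a panel of 119 enzyme and receptor targets under standard conditions; >50% inhibition of radioligand binding counted as a hit.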

[5] = target: T2, Lysyl oxidase homolog 2 (Homo sapiens) (UniProt Q9Y4K0); assay: Time-dependent inhibition of recombinant human C-terminal His-tagged […] (1-774 residues) expressed in mouse myeloma cells assessed as inactivation constant using putrescine as substrate by kitz-wilson plot analysis
T2 sequence (whole entry): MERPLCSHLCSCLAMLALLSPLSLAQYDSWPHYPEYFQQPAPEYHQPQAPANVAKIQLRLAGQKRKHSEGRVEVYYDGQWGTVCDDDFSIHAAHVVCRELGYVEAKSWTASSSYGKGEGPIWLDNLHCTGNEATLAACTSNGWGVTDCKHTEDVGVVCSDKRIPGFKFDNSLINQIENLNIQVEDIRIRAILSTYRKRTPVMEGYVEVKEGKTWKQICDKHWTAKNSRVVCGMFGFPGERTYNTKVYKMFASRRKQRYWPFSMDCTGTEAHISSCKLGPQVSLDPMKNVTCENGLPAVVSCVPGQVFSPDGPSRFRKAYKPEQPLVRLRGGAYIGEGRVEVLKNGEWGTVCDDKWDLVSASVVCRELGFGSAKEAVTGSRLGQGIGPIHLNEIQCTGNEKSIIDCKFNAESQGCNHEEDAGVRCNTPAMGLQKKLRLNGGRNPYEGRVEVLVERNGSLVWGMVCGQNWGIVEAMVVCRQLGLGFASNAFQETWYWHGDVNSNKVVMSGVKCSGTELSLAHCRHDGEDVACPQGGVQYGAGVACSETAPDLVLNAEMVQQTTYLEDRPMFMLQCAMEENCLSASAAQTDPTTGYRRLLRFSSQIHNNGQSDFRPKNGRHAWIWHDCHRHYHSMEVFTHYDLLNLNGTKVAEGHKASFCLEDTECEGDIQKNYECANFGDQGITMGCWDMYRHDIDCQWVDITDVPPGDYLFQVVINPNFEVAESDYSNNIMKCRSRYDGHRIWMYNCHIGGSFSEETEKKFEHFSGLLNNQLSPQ
Summary of the method: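 Recombinant human LOXL2 preincubated with inhibitor for varying times at 37 °C, then 5 mM putrescine added with 120 µM Amplex Red and 1.5 U/mL HRP. Buffer was 1.2 M urea, 50 mM sodium borate, pH 8.2. Fluorescence read every 2.5 min for 30 min. Apparent Ki and kinact derived by Kitz–Wilson analysis.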

[6] = target: T2, Lysyl oxidase homolog 2 (Homo sapiens); assay: Substrate competitive inhibition of recombinant human C-terminal His-tagged […] (1-774 residues) expressed in mouse myeloma cells using different concentrations of putrescine as substrate preincubated with enzyme for 30 mins followed by substrate addition and measured every 2.5 mins for 30 mins by substrate competition based Amplex-Red oxidation assay
Summary of the method: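 Recombinant LOXL2 incubated with inhibitor plus a range of putrescine concentrations before the reaction mix was added (120 µM Amplex Red, 1.5 U/mL HRP). Buffer was 1.2 M urea, 50 mM sodium borate, pH 8.2. Fluorescence (ex 565/em 590 nm) read every 2.5 min for 30 min at 37 °C.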

[7] = target: T2, Lysyl oxidase homolog 2 (Homo sapiens); assay: Inhibition of recombinant human C-terminal His-tagged […] (1-774 residues) expressed in mouse myeloma cells at 10XIC50 preincubated with bound enzyme for 30 mins followed by drug wash-out and later incubated with putrescine substrate and measured after 30 mins by Amplex-Red oxidation assay; format: cell-based
[8] = target: T2, Lysyl oxidase homolog 2 (Homo sapiens); assay: Irreversible inhibition of recombinant human C-terminal His-tagged […] (1-774 residues) expressed in mouse myeloma cells assessed as maximal inhibition at 30XIC50 incubated for 60 mins followed by 100-fold dilution prior to addition of putrescine as substrate and measured after 30 mins by jump dilution assay based Amplex-Red oxidation assay relative to control
Summary of the method: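 LOXL2 soaked 60 min at 37 °C with inhibitor at 30× IC50. Diluted 50-fold in assay buffer (1.2 M urea, 50 mM borate, pH 8.2), then 1:2 with reaction mix of Amplex Red 120 µM, HRP 1.5 U/mL and putrescine. Read out 30 min after substrate addition (ex 565/em 590, 37 °C). Percent activity followed over time after dilution.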

[9] = Selectivity index, ratio of IC50 for recombinant human C-terminal His-tagged […] (1-774 residues) expressed in mouse myeloma cells to IC50 for LOX in bovine aorta
[10] = target: T2, Lysyl oxidase homolog 2 (Homo sapiens); assay: Inhibition of recombinant human LOXL2 assessed as inhibition of collagen cross linking compound replenishment for 5 days and measured on day 7 by UPLC-ESI-MS/MS analysis

inhibition (Homo sapiens) [%] | Kinact [5] [min⁻¹] | inhibition [6] | inhibition [7] | Imax [8] [%] | inhibition [10] | Compound | IC50 (Protein-lysine 6-oxidase) [nM] | Activity (Mus musculus [1]) | inhibition (Mus musculus [2]) | inhibition (Mus musculus [3]) | Activity (Mus musculus [4]) | IC50 ratio [9]
 |  |  |  |  |  | N#CCCN | 2000 | Toxic | inactive | Active | Toxic | 
> 50 | 0.89 | Active | Active | > 80 | Dose-dependent effect | Cc1c(-c2cccc(S(=O)(=O)N(C)C)c2)c2cc(C(=O)O)ccc2n1C/C(F)=C/CN |  |  |  |  |  | > 300
